Where two headings read alike, the source gives them in different places.

In data set [1] the test system is RANKL-stimulated osteoclast formation in RAW 264.7 cells. Briefly: RANKL-stimulated osteoclastogenesis assay. To be noted: even at 10-fold higher doses than the curcumin IC50. The data set is classed as cell-based, murine. Put shortly:
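RAW 264.7 cells were seeded at 5×10^3/well in DMEM with 10% FBS and 1% pen/strep and left to adhere overnight at 37°C, 5% CO2. They were pretreated 4 h with the test compound, then stimulated with recombinant mouse RANKL (50 ng/mL final) for 72 h at 37°C. TRAP-positive multinucleated osteoclasts were counted. n=4/group, mean ± SEM.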

The format of data set [2] is in vivo, mice (C57BL/6J, C3H/HeJ). To be noted: mouse, po, 500 mg/kg. Put shortly: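 Oral gavage of 500 mg/kg in DMSO to C57BL/6J and C3H/HeJ mice (n=3–4/group), with sampling at 30 min under isoflurane. Marrow pellets were suspended in 50 mM sodium acetate pH 5 for 2 h on ice and centrifuged. Serum was acidified to pH 5 with HCl before HLB extraction and LC/MS. Marrow concentrations were corrected to pellet volume, assuming density 1.06 g/ml. Mean ± SEM.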

Data set [3] is classed as in vivo, mice (C57BL/6J, C3H/HeJ, mps/mps). The following applies: for concentration at 20 min: mouse, ip, 100 mg/kg. In outline: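 Test compound dosed IP at 100 mg/kg in DMSO to 15-week female BL/6J, female HeJ and male mps/mps mice (n=3–5/group). Blood and marrow were taken under isoflurane at 20 min. Marrow pellets were resuspended in 50 mM sodium acetate pH 5 and held 2 h on ice, then supernatants were kept. Serum was acidified to pH 5, and aglycone and glucuronide were measured by HLB solid-phase extraction and LC/MS. Mean ± SEM.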

In data set [4] the target is T1, GUSB (Mus musculus, UniProt P12265).
T1 sequence (P12265 23-648): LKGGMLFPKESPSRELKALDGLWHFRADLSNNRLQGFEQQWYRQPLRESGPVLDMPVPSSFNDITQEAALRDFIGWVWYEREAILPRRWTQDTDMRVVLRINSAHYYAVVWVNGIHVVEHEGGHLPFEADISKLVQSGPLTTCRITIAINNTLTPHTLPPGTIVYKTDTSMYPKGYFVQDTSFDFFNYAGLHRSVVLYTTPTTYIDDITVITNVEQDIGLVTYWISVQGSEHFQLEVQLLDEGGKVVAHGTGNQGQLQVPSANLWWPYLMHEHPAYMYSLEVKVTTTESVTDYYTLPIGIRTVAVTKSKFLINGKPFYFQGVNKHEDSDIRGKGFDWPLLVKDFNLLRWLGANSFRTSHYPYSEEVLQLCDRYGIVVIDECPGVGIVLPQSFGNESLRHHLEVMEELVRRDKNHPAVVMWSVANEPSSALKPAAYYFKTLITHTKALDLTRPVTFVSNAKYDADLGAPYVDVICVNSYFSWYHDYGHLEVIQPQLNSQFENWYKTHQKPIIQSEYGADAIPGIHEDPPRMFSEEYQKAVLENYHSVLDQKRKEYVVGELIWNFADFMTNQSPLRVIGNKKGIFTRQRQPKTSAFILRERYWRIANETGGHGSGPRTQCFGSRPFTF
It counts as biochemical, C57BL/6J mice. To be noted: 0.5 μM curcumin-glucuronide added ex vivo, sodium acetate buffer 50 mM pH 5, 2 h.

The target in data set [5] is T1, GUSB. It counts as biochemical, C57BL/6NJ mice. The following applies: 10 μM added in vitro, 2 h, 37°C, physiologic pH.
The target of the next data set is T2, rh-HPSE (Homo sapiens, UniProt Q9Y251).
T2 sequence (Q9Y251 158-543 limits assumed): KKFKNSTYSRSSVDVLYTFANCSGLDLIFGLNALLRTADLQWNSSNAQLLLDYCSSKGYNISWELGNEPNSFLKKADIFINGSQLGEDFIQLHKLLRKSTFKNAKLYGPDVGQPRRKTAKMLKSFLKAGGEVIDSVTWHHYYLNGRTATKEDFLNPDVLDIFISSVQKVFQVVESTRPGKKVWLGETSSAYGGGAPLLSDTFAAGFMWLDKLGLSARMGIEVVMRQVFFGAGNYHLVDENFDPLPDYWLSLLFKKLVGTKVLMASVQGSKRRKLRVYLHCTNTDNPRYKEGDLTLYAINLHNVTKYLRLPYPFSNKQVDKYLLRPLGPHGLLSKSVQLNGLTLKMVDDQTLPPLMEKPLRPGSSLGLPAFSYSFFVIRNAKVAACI
T2 sequence (Q9Y251 36-109 limits assumed): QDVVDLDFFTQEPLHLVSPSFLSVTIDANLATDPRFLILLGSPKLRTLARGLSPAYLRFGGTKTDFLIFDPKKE
Briefly: Deconjugation of curcumin-glucuronide by recombinant enzyme. To be noted: 5 μg/mL (100 nM) enzyme, 459 nM substrate, 24 h, 37°C, pH 5. It counts as biochemical. Put shortly: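 Recombinant human enzyme was incubated with synthesized glucuronide substrate in an enzyme-optimized pH 5 buffer for 24 h at 37°C. Activity was taken from quantitation of the remaining glucuronide substrate and the released aglycone product. n=3–6 per group.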

As to `COc1cc(/C=C/C(=O)CC(=O)/C=C/c2ccc(O[C@@H]3O[C@H](C(=O)O)[C@@H](O)[C@H](O)[C@H]3O)c(OC)c2)ccc1O` [curcumin-glucuronide], the “Effect on RANKL-stimulated osteoclast formation” value in data set [1] is “without effect”. Also, the concentration at 30 min in data set [2] (C57BL/6J, bone marrow suspension) was 0.36 µM; in data set [2] (C57BL/6J, serum), 82.7 µM; in data set [2] (male, C3H/HeJ, bone marrow suspension), 1.19 µM; in data set [2] (male, C3H/HeJ, serum) it was 80 µM. The concentration at 20 min in data set [3] (female, C3H/HeJ, bone marrow suspension) turned out to be 2.7 µM; in data set [3] (female, C3H/HeJ, serum) it was 92.1 µM; in data set [3] (female, C57BL/6J, bone marrow suspension), 1.3 µM; in data set [3] (female, C57BL/6J, serum) it was 92.7 µM; in data set [3] (male, mps/mps, serum), 151 µM. Besides, the “Increase of bone marrow curcumin-glucuronide concentrations vs BL/6J” value in data set [3] (mps/mps mice, IP curcumin) came to 4 fold. Besides, at GUSB [4], the “Deconjugation by soluble GUSB activity in cell-free marrow fractions” value is on record as “sufficient to deconjugate”. In addition, the “Deconjugation in conditioned media from bone marrow cells” value on GUSB [5] is recorded as “forming detectable aglycone curcumin”. Further, at rh-HPSE, the “Ability of HPSE to deconjugate curcumin glucuronide” value was “only GUSB and KL were able to deconjugate”.
